M5 antag: human M5 muscarinic receptor antagonists, primary screen, CHO cells, Fluo-8 calcium fluorescence | CHO-hM5 cells, ACh EC80 | 360,000 compounds, 0.59% hits | inhibition, % at 3 µM;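 active = inhibition above a per-plate cutoff, the mean of that plate's test compounds plus 3 SD, cut at about 27% in these data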;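 also: 0% = acetylcholine EC80 with DMSO and 100% = DMSO without agonist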
Target sequence (P08912 whole entry, looked up): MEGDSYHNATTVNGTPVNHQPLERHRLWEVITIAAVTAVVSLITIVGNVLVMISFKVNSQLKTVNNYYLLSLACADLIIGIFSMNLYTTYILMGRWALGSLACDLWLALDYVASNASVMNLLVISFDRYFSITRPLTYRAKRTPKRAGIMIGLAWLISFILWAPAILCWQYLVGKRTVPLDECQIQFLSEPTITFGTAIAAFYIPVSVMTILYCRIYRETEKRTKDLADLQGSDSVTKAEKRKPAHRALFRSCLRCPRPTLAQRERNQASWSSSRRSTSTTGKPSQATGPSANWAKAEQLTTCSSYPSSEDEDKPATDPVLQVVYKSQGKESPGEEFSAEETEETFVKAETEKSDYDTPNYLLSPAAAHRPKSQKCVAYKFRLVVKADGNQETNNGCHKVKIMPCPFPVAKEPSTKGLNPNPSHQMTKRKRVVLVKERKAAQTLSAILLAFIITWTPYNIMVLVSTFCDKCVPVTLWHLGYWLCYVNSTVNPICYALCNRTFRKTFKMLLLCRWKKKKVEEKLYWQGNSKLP
CHRM1 agonist: human M1 muscarinic receptor agonists, primary screen, Fluo-8 calcium fluorescence, CHO-K1 cells, HTS. Muscarinic acetylcholine receptor M1 (Homo sapiens), P11229. CHO-K1 hM1, agonist mode; 0% DMSO, 100% acetylcholine EC100. activation, % at 3 µM. 360,000 compounds, 0.33% hits. AID 588814, 2011;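 active = activation above the run's mean compound activation plus 3 SD, cut at about 16% in these data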;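 also: peak over basal fluorescence ratio within a 140 s kinetic read after compound addition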
M1 PAM: human M1 muscarinic receptor positive allosteric modulators, primary screen, CHO-K1 cells, Fluo-8 calcium fluorescence, 1536-well. Muscarinic acetylcholine receptor M1 (Homo sapiens), P11229. CHO-K1 hM1, ACh EC20; 0% = ACh EC20, 100% = maximal ACh. activation, % at 3 µM. 360,000 compounds, 0.088% hits; in the data active = activation above about 19%, passing the limit was not always enough
CHRM5 agonist: human M5 muscarinic receptor agonists, primary screen, CHO-K1 cells, Fluo-8 calcium fluorescence. Muscarinic acetylcholine receptor M5 (Homo sapiens), P08912. activation, % at 3 µM. 360,000 compounds, 0.19% hits. CHO-K1 hM5 cells; 0% DMSO wells, 100% maximal acetylcholine response;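 active = activation above the run's mean over test compounds plus 3 SD, cut at about 23% in these data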;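 also: signal is peak over basal fluorescence ratio across the kinetic read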
M5 PAM: human M5 muscarinic receptor positive allosteric modulators, primary screen, CHO-K1 cells, Fluo-8 calcium fluorescence. Muscarinic acetylcholine receptor M5 (Homo sapiens), P08912. CHO-K1 hM5, ACh EC20 PAM; 0% = ACh EC20, 100% = ACh EC100. activation, % at 3 µM. 360,000 compounds, 0.3% hits. AID 624038, 2012;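 active = activation above the run cutoff, the mean activation of all test compounds plus 3 SD, cut at about 18% in these data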
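Assay system: CHO-K1 hM5 cells / Incubation: Fluo-8 loading 80 min at 37 °C plus 30 min room temperature / Technique: Fluo-8 calcium dye fluorescence, kinetic read / Repeats: single replicate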
M1 antag: human M1 muscarinic receptor antagonists, primary screen, CHO-K1 cells, Fluo-8 calcium fluorescence, 1536-well; CHO-K1 hM1, ACh EC80 antagonist; 360,000 compounds, 1.3% hits; Muscarinic acetylcholine receptor M1 (Homo sapiens), P11229; inhibition, % at 3 µM;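 active = percent inhibition above its own plate's cutoff, namely the mean of that plate's compound wells plus 3 SD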;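 also: peak over basal fluorescence ratio during 140 s after agonist addition; 0% = ACh EC80 plus DMSO and 100% = DMSO alone without agonist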
The depositor's hits bear a star. An excerpt weighted towards active compounds, which were near 2.2% of everything screened.

SMILES	M5 antag	CHRM1 agonist	M1 PAM	CHRM5 agonist	M5 PAM	M1 antag
CCCCCn1c2c(c(=N)c3ccccc31)CCC2	12	-8	5	-5	-1	-2
COc1ccc(N2CCN(C(=O)C3(S(=O)(=O)c4ccc(C)cc4)CC3)CC2)cc1	-15	-3	9	0	23*	-10
COc1ccc(C(=O)CSc2nnc(CNC(=O)c3ccc(OC)cc3)n2C)cc1	5	-9	-2	-2	0	-3
CC(C)N(Cc1nccn1C)C(=O)c1cc(COc2ccc(F)cc2Cl)on1	31*	-5	-10	-5	-9	11
CC(C)Oc1ccc(Cn2c(-c3ccco3)n[nH]c2=S)cc1	0	-4	-22	-13	-14	29*
N#Cc1c(N2CCN(c3ccc(F)cc3)CC2)nc(N)c2c(N)nc3c(c12)CC(=O)N3C1CC1	10	0	-8	5	-13	31*
O=C(CCn1cnc2ccccc2c1=O)Nc1nc(-c2ccc(Br)cc2)cs1	4	-3	-4	-2	-5	4
Cc1c(N2C(=O)SC(CC(=O)O)C2=O)c(=O)n(-c2ccccc2)n1C (configuration not stated)	-2	-1	-4	-3	20*	8
CC1Sc2ccc(S(=O)(=O)CCC(=O)N3CCN(c4ccccc4)CC3)cc2NC1=O (configuration not stated)	10	0	-8	-1	-5	17
COc1ccc(C(=O)Nc2cc(Cl)ccc2C(=O)O)cc1	2	-4	1	4	20*	0
N=C1C(c2ccccc2)=C(O)CN1CCCO	-11	-9	7	-1	0	-2
CCCCNC(=S)Nc1ccc(OC)nc1	-2	2	1	-1	0	4
CCOC(=O)C1CCN(S(=O)(=O)c2c(C)n(C)c(=O)n(C)c2=O)CC1	-3	-3	5	1	-1	-13
Nc1cccc(N2C(=O)c3cccc4c(N)ccc(c34)C2=O)c1	8	45*	-14	21	-11	14
CC1=CC(C)(C)N2C(=O)C(=O)c3cc(OC(=O)c4ccco4)cc1c32	9	-6	-9	36*	-12	10
CCOC(=O)c1oc2cc(O)ccc2c(=O)c1-c1ccccc1OC	-1	-1	-1	3	0	6
Cc1cc(=O)[nH]c(SCC(=O)/C=C2\N(C)c3ccccc3C2(C)C)n1	31*	1	-4	7	-18	18
COc1cccc(C(=O)O/N=C/c2ccc(Sc3ccc(C)cc3)nc2)c1	-11	-1	8	-2	0	-5
C[C@@H]1CN([C@@H](C)CO)C(=O)c2cc(Br)cnc2O[C@H]1CN(C)S(=O)(=O)c1cccs1	3	-8	9	-1	3	-10
CCN(CCn1cccn1)C(=O)c1cccc(OC2CCN(S(C)(=O)=O)CC2)c1	1	-1	7	0	-3	-10
Nc1nnc2cc(Cl)ccc2n1	5	8	28*	5	-3	-16
